Experimental data of several laboratories.
Target: Death-associated protein kinase 1 (DAPK1, Homo sapiens, UniProt P53355)

SMILES	effect on	technique	tested at	remaining binding
CC(=O)N1CCC(c2ccc(C(=O)NC3=NCCN3)cc2C(F)(F)F)CC1	cell-free assay	competition with immobilised ligand	1 µM	100%
C[C@H]1CCN(c2nccc(-c3cnn4ncccc34)n2)C1	binding		1 µM	71%
O=C(c1ccc(Nc2nccc(-c3cc4ccccc4s3)n2)cc1)N1CCC(N2CCCC2)CC1	binding	competition with immobilised ligand	1 µM	13%
O=C(Nc1c[nH]nc1C(=O)NC1CCNCC1)c1cc(F)cc(F)c1	binding	competition with immobilised ligand	1 µM	100%
COc1cnc(Nc2cccc(S(N)(=O)=O)c2)nc1N1CCN(c2ccccc2)CC1	binding	competition with immobilised ligand	1 µM	83%
FC(F)(F)Oc1cccc(-c2cnc3ccc(-c4ccncc4)nn23)c1	cell-free assay	competition with immobilised ligand	5 µM	89%
Nc1c(C(=O)NCc2ccc(C(=O)NCCCC3CCCCC3)cc2)cnn1-c1ccccc1	cell-free assay	competition with immobilised ligand	0.1 µM	92%
Nc1ncc2c(n1)-c1c([nH]c3ccc(C#CC4CC4)cc13)CCCC2	binding	competition with immobilised ligand	1 µM	87%
O=C(c1ccc(Nc2ncc(Cl)c(-c3ccc(Cl)s3)n2)cc1)N1CCC(N2CCCC2)CC1	binding	competition with immobilised ligand	1 µM	17%
CN(C)c1nccc(-c2cnn3ncccc23)n1	binding		1 µM	100%
COc1ncc2cc3ccccc3nc2c1C#N	cell-free assay	competition with immobilised ligand	5 µM	95%
CS(=O)(=O)c1cc(C2(NC(=O)c3cncc4c3cnn4-c3ccc(F)cc3)CC2)ccn1	cell-free assay	competition with immobilised ligand	1 µM	83%
CC1CCCN1c1nccc(-c2cnn3ncccc23)n1 (stereo not drawn)	binding		1 µM	99%
C=CC(=O)N1CCC(C(=O)NCC(=O)N2CCN(c3nc(-c4cnc(N)nc4C(F)F)nc(N4CCOCC4)n3)CC2)CC1	binding	competition with immobilised ligand	1 µM	96%
CN(C)c1ncc(F)c(-c2cnn3ncccc23)n1	binding		1 µM	100%
c1ccc(N2CCN(Cc3nc4ccccc4[nH]3)CC2)nc1	binding	competition with immobilised ligand	1 µM	100%
c1cnn2ncc(-c3ccnc(N4CCC45COC5)n3)c2c1	binding		1 µM	79%
Cn1nc(C(=O)NCc2ccc(C(=O)O)cc2)cc1-c1ccc2[nH]ccc2c1	cell-free assay	competition with immobilised ligand	0.1 µM	97%
O=C(c1ccc(Nc2ncc(Cl)c(-c3cc4ccccc4s3)n2)cc1)N1CCC(N2CCCC2)CC1	binding	competition with immobilised ligand	1 µM	20%
FC(F)(F)c1ccc2c(c1)nc(-c1cccnc1)n2C1CC1	cell-free assay	competition with immobilised ligand	1 µM	100%
CN(C)c1nccc(-c2cnc3ncccn23)n1	binding		1 µM	92%
